IMP-1 inhibitor – blocks Pseudomonas aeruginosa IMP-1 metallo-beta-lactamase. purified IMP-1, nitrocefin hydrolysis, epi-absorbance fluorescence. inhibition, % at 5.6 µM. hit rate 0.45% among 290,000;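 active means inhibition above the mean plus 3 SD of all compounds in the same screening run, cut at about 4.5% in these data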;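 further: 0% = IMP-1 with DMSO and 100% = DMSO wells lacking enzyme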
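System: purified IMP-1; amount: IMP-1 0.2 nM before substrate addition; compound: single dose, 5.6 µM; times: 25 °C, 15 min preincubation, 25 min reaction; signal: Epi-absorbance via hydrolysed-nitrocefin quenching of white-plate fluorescence, 480/530 nm, EDTA stop; benchmarks: DMSO with and without IMP-1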
PLCb3 inh – blocks human PLC-beta3 enzyme activity; Q01970; Purified PLC-beta3, fluorogenic substrate, fluorescence; inhibition, % at 12.2 µM; hit rate 0.18% among 370,000; AID 720704; in the data active means inhibition above about 11%;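 further: 0% = median of compound wells on plate and 100% = full blocker control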
PvdQ inh – blocks Pseudomonas aeruginosa PvdQ acylase activity; purified PvdQ acylase, fluorescence plate reader; inhibition, % at 10 µM; hit rate 0.063% among 340,000; in the data active means inhibition above about 30%, passing the limit was not always enough;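 further: 0% = vehicle neutral wells and 100% = reference inhibitor wells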
VIM-2 inh – blocks Pseudomonas aeruginosa VIM-2 metallo-beta-lactamase; hit rate 0.89% among 290,000; purified VIM-2, nitrocefin hydrolysis, epi-absorbance fluorescence; AID 1527; inhibition, % at 5.6 µM;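 active means inhibition above the mean of all tested compounds plus 3 SD, cutoff set per screening run, cut at about 7.5% in these data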;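 further: red hydrolysis product quenches plate fluorescence so inhibitors raise well fluorescence; 0% = enzyme with DMSO and 100% = DMSO without enzyme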
PLC-gamma1 inh – blocks human PLC-gamma1 enzyme activity. purified PLC-gamma1, fluorogenic substrate, fluorescence. inhibition, % at 12.2 µM. hit rate 0.84% among 370,000
PLCgamma1 ctr – counter-screen for PLC-beta3 inhibitors: inhibitors of human PLC-gamma1; shares compounds with PLC-gamma1 inh; purified PLC-gamma1, fluorogenic substrate, fluorescence; inhibition, % at 12.3 µM; hit rate 3.1% among 3,300
PLCb3 confirm – human PLC-beta3 inhibition, confirmation; purified PLC-beta3, fluorogenic substrate fluorescence; inhibition, % at 12.3 µM; shares compounds with PLC-gamma1 inh; hit rate 1% among 3,300; in the data active means inhibition above about 11%
* hit, by the source's call. Shown are actives, neighbours in structure and some others; about 2% of the full set was active somewhere. Unless noted, no stated cut-off is given here; in the data, active means inhibition above about 9.5%; inactive means the rest.

Screening COc1ccc(N2CCc3c(C)nc4c(OC)cc(OC)cc4c32)c(OC)c1 returned IMP-1 inhibitor -3.7, PLCb3 inh -480.6, PvdQ inh -14.0, VIM-2 inh -3.2 and PLC-gamma1 inh -367.7.
`Cc1ccc2[nH]c(C)c(/C=N/Nc3nc4ccccc4s3)c2c1` gave IMP-1 inhibitor -0.5, PLCb3 inh -57.8, PvdQ inh 0.6, VIM-2 inh -1.2 and PLC-gamma1 inh -40.4.
Screening CCCCCCCCNS(=O)(=O)/C=C/c1ccc(OC)cc1CNC(=O)OC(C)(C)C returned PLCb3 inh -6.7 and PLC-gamma1 inh -4.9.
For CNS(=O)(=O)c1cccc(C(=O)OCC(=O)NC2CCCC2)c1 the results were IMP-1 inhibitor -1.0, PLCb3 inh -1.6, PvdQ inh -15.6, VIM-2 inh 0.2, PLC-gamma1 inh 9.6*, PLCgamma1 ctr -3.7 and PLCb3 confirm -0.5.
Screening Cc1ccc(NC(=O)C2CCN(c3nnc(-n4cccc4)s3)CC2)cc1C returned PLCb3 inh 2.6 and PLC-gamma1 inh 7.3.
`O=C(NCc1ccccc1)[C@H]1CCCN1C(=O)[C@H]1CCCN1C(=O)c1ccccc1C(F)(F)F` gave PLCb3 inh 2.1 and PLC-gamma1 inh 4.9.
`CCCCCCSc1ccc([C@H]2N[C@@](CC(C)C)(C(=O)OC)[C@H]3C(=O)N(CC)C(=O)[C@@H]23)cc1` gave PLCb3 inh 6.3, PvdQ inh 0.1, PLC-gamma1 inh 15.5*, PLCgamma1 ctr -1.4 and PLCb3 confirm 0.6.
`O=C(CCN1C(=O)C2CC=CCC2C1=O)NC1CCCCC1` (stereo unspecified) gave IMP-1 inhibitor -3.3, PLCb3 inh -3.7, PvdQ inh -7.0, VIM-2 inh -3.9 and PLC-gamma1 inh 6.7.
O=C(Cn1c(=O)oc2ccccc21)Nc1ccc(Cl)cc1 was read as IMP-1 inhibitor -5.1, PLCb3 inh -0.9, PvdQ inh -5.0, VIM-2 inh -1.6, PLC-gamma1 inh 10.6*, PLCgamma1 ctr -2.6 and PLCb3 confirm 3.7.
`CN(CC(=O)Nc1ccc(F)c(F)c1F)C1CCCCC1` gave IMP-1 inhibitor -6.0, PLCb3 inh 2.4, PvdQ inh 9.4, VIM-2 inh -1.6, PLC-gamma1 inh 10.5*, PLCgamma1 ctr -5.0 and PLCb3 confirm -3.5.
Screening Cc1cccc(NC(=S)N2CCC(N(C)CC3CCCO3)CC2)c1 (stereo unspecified) returned IMP-1 inhibitor -4.2, PLCb3 inh -0.1, PvdQ inh -13.7, VIM-2 inh -2.5, PLC-gamma1 inh 9.7*, PLCgamma1 ctr -1.9 and PLCb3 confirm 0.6.
For CCCn1c(N)c(N(CCOC)C(=O)c2ccc([N+](=O)[O-])c(C)c2)c(=O)[nH]c1=O the results were IMP-1 inhibitor -1.2, PLCb3 inh -2.2, PvdQ inh 5.3, VIM-2 inh 0.7, PLC-gamma1 inh 9.6*, PLCgamma1 ctr -3.7 and PLCb3 confirm -1.4.
`CCCCNS(=O)(=O)/C=C/c1ccc(F)cc1CNC(=O)OC(C)(C)C` gave PLCb3 inh 0.9 and PLC-gamma1 inh 1.9.
Screening S=c1[nH]nc(-c2cc(-c3ccco3)[nH]n2)n1-c1ccccc1Cl returned IMP-1 inhibitor 0.8, PLCb3 inh -6.9, PvdQ inh -6.5, VIM-2 inh 2.0 and PLC-gamma1 inh -3.9.
For O=C(NC(=S)Nc1ccc(S(=O)(=O)Nc2nccs2)cc1)c1ccc(F)c(F)c1 the results were IMP-1 inhibitor 1.1, PLCb3 inh 10.2, PvdQ inh -5.8, VIM-2 inh -1.8, PLC-gamma1 inh 14.1*, PLCgamma1 ctr -5.3 and PLCb3 confirm -9.6.
For CC1CCCCN1S(=O)(=O)c1ccc(N(C(=O)c2cnccn2)C(C(=O)NC2CCCCC2)c2cccs2)cc1 (stereo unspecified) the results were IMP-1 inhibitor -2.9, PLCb3 inh 3.5, PvdQ inh 1.1, VIM-2 inh 0.6, PLC-gamma1 inh 12.4*, PLCgamma1 ctr -6.7 and PLCb3 confirm -3.0.
Nc1nonc1C(=O)NCCNCc1cc(Br)ccc1OCc1ccccc1F was read as IMP-1 inhibitor 1.8, PLCb3 inh 11.2*, PvdQ inh 0.7, VIM-2 inh 1.3, PLC-gamma1 inh 9.8*, PLCgamma1 ctr 0.2 and PLCb3 confirm 2.7.
Screening Cc1ccc(C(=O)CSc2nnnn2-c2ccccc2)o1 returned IMP-1 inhibitor -2.8, PLCb3 inh -0.8, PvdQ inh -2.8, VIM-2 inh 1.0, PLC-gamma1 inh 10.9*, PLCgamma1 ctr -4.6 and PLCb3 confirm 0.5.
For COC(=O)CSc1nnc(-c2n[nH]c3c2CCC3)n1N the results were PLCb3 inh 2.0 and PLC-gamma1 inh -0.5.
COC(=O)[C@]12C[C@H](CC(=O)N3CCC(c4ccccc4)CC3)C(=O)N(CCc3ccc(OC)c(OC)c3)C1=C[C@H](COCc1ccccc1)O[C@@H]2C was read as PLCb3 inh 0.6 and PLC-gamma1 inh 4.1.
Screening COC(=O)C1CN(Cc2ccc(C)cc2)CCS(=O)(=O)N1Cc1cn(Cc2ccc(Cl)cc2)nn1 (stereo unspecified) returned PLCb3 inh 2.2 and PLC-gamma1 inh 2.7.
CCN(CC)CCc1nc(-c2ccccc2)no1 was read as PLCb3 inh 9.2, PvdQ inh 6.1, PLC-gamma1 inh 10.8*, PLCgamma1 ctr -2.0 and PLCb3 confirm 2.1.
`CCOc1ccc(CN2CCN(c3ncnc4scc(-c5ccccc5)c34)CC2)cc1` gave IMP-1 inhibitor -1.3, PLCb3 inh -0.9, PvdQ inh -14.1, VIM-2 inh -1.0, PLC-gamma1 inh 10.0*, PLCgamma1 ctr -4.1 and PLCb3 confirm -4.7.
`COc1ccc(NC(=O)CSc2nc(N)cc(=O)[nH]2)cc1S(=O)(=O)N1CCCCC1` gave PLCb3 inh 0.5, PvdQ inh 0.6 and PLC-gamma1 inh -0.2.
N#Cc1cccc(NC(=O)OCCN2C(=O)CCC23CCC(c2ccc(Cl)cc2)CC3)c1 (stereo unspecified) was read as PLCb3 inh 3.0 and PLC-gamma1 inh 0.2.
CC(=O)Nc1ccc(-c2csc(Nc3ncccn3)n2)cc1 was read as IMP-1 inhibitor -1.8, PLCb3 inh -3.6, PvdQ inh -22.1, VIM-2 inh -4.3, PLC-gamma1 inh 9.9*, PLCgamma1 ctr 1.8 and PLCb3 confirm 3.8.
For O=C(NC1CCCCC1)N1CCCC(c2nc(-c3cccs3)no2)C1 (stereo unspecified) the results were IMP-1 inhibitor -0.9, PLCb3 inh 10.0, PvdQ inh 5.4, VIM-2 inh -3.0, PLC-gamma1 inh 10.2*, PLCgamma1 ctr -7.2 and PLCb3 confirm -1.1.
`C/C(=N/NC(=O)c1cc(-c2cccc([N+](=O)[O-])c2)n[nH]1)c1cccc(O)c1` gave IMP-1 inhibitor -2.7, PLCb3 inh 7.5, PvdQ inh -16.5, VIM-2 inh -3.7, PLC-gamma1 inh 14.1*, PLCgamma1 ctr -2.4 and PLCb3 confirm -2.4.

Screens from PubChem.
